Here are results for three molecules from ChEMBL document CHEMBL4613300, “Pharmacophore-Based Virtual Screening for Identification of Negative Modulators of GLI1 as Potential Anticancer Agents” (ACS Med Chem Lett, 2020).

One data set deals with Daoy. Nature of the data set: Antiproliferative activity against human DaOY cells assessed as reduction in cell viability incubated for 72 hrs by trypan blue or crystal violet staining based assay. The class given is functional. Conditions: Homo sapiens, Daoy, 72 h; read-out: IC50.
The target of data set [1] is T1, Zinc finger protein GLI1 (Homo sapiens) (UniProt P08151).
T1 sequence (whole entry): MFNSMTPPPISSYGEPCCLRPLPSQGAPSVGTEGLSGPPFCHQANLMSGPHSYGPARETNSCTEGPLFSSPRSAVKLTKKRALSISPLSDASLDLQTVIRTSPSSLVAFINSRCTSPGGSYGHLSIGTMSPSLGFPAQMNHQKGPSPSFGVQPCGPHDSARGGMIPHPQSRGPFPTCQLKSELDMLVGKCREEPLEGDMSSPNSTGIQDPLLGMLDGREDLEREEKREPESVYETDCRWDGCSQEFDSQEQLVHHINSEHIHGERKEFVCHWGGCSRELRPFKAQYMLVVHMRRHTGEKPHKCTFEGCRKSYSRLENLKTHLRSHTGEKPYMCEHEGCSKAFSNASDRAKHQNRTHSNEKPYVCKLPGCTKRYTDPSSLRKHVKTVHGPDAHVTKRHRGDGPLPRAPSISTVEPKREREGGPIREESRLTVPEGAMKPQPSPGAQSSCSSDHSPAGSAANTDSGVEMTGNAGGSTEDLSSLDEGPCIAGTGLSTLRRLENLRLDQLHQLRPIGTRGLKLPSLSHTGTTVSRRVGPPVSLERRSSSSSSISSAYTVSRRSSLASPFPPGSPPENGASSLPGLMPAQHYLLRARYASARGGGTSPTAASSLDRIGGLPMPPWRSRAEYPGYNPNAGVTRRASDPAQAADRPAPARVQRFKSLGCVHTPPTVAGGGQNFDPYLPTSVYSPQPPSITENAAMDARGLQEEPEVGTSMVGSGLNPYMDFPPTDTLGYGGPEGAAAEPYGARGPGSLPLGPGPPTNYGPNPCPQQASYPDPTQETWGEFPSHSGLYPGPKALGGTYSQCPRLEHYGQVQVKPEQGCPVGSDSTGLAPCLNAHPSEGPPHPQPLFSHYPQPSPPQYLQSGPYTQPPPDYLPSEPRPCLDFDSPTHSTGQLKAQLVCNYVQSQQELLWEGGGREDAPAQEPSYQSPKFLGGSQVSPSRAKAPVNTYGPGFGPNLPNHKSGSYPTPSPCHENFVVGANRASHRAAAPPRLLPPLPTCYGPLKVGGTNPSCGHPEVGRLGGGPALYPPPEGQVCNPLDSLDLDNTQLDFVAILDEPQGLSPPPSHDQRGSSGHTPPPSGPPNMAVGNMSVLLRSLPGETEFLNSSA
Kind of data set: Inhibition of GLI1 transcriptional activity in human A375 cells assessed as downregulation of HIP1 mRNA expression at 5 uM incubated for 48 hrs by qPCR analysis. The class given is cell-based. As to conditions: A-375. The method in brief:
(§1)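 A375 cells treated with compound (5 μM) or DMSO for 48 h. mRNA measured by qPCR as gene/(mean of HPRT and EIF2α) ratio, DMSO control set to 1. Mean ± SD.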
Background: Quantitative PCR measures a nucleic acid by following its amplification.

Another data set relates to MCF-10A. Nature of the data set: Cytotoxicity against human MCF10A cells assessed as reduction in cell viability incubated for 72 hrs by trypan blue or crystal violet staining based assay.
The target in data set [2] is T1, Zinc finger protein GLI1 (Homo sapiens). Kind of data set: Inhibition of GLI1 transcriptional activity in human A375 cells assessed as downregulation of GLI2 mRNA expression at 5 uM incubated for 48 hrs by qPCR analysis. As to conditions: A-375. The class given is cell-based. Summed up:
as §1

For data set [3] the target is unchanged. Nature of the data set: Inhibition of GLI1 transcriptional activity in human A375 cells assessed as downregulation of GLI1 mRNA expression at 5 uM incubated for 48 hrs by qPCR analysis. As to conditions: A-375. The class given is cell-based. The method in brief: as §1
For data set [4] the target is unchanged. Kind of data set: Inhibition of GLI1 transcriptional activity in human A375 cells assessed as downregulation of PTCH1 mRNA expression at 5 uM incubated for 48 hrs by qPCR analysis. The class given is cell-based. As to conditions: A-375. Summed up:
as §1

Data set [5] concerns the target T2, Zinc finger protein GLI1 (Mus musculus) (UniProt P47806).
T2 sequence (whole entry): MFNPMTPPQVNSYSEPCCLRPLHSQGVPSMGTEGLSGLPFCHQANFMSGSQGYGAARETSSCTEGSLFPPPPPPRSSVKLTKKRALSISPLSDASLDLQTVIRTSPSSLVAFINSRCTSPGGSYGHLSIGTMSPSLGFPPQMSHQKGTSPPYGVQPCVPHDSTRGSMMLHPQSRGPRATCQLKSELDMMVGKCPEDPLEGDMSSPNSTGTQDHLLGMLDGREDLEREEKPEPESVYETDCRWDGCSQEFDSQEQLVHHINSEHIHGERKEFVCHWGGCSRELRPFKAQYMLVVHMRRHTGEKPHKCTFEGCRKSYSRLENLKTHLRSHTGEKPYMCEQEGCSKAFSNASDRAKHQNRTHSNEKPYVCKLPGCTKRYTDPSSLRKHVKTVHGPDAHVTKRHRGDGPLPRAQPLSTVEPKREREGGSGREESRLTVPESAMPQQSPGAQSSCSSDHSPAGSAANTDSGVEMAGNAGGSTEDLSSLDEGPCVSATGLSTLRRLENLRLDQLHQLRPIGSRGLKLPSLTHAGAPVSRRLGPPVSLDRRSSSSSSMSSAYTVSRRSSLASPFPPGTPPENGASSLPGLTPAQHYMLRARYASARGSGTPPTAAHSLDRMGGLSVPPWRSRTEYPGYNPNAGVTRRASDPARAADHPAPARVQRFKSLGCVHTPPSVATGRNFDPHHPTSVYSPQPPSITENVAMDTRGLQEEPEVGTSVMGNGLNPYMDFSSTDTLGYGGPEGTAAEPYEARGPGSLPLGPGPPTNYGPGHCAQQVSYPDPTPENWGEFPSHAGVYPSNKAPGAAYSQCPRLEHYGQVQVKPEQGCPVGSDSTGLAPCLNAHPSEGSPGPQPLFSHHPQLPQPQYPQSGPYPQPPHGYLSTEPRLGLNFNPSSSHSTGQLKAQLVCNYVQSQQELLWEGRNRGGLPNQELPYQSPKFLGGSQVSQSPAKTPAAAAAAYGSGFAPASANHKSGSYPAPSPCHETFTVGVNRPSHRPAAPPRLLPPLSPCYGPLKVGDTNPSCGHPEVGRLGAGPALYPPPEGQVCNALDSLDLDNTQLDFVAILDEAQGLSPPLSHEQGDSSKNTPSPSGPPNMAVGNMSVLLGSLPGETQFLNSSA
Nature of the data set: Inhibition of GLI1 transcriptional activity in HH-responsive mouse NIH3T3 cells assessed as reduction in GLI1 protein expression at 5 uM incubated for 48 hrs in presence of SAG by Western blot analysis. The class given is cell-based. Summed up: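 Murine NIH3T3 cells given 100 nM SAG plus compound (5 μM) or DMSO for 48 h. Endogenous GLI1 protein measured by Western blot with HSP90 as loading control, band quantified against SAG-treated cells.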

Data set [6] concerns the target T2, Zinc finger protein GLI1 (Mus musculus). Nature of the data set: Inhibition of GLI1 transcriptional activity in HH-responsive mouse NIH3T3 cells assessed as reduction in SAG-induced luciferase activity at 5 uM incubated for 48 hrs by luciferase reporter gene assay relative to control. The class given is cell-based. Summed up:
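HH-responsive NIH3T3 cells carrying a GLI-dependent firefly luciferase reporter with renilla control, treated 48 h with 100 nM SAG plus compound (5 μM). Firefly/renilla ratio normalised to SAG-only cells set at 100%, reported as percent inhibition.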
In general terms: A reporter such as luciferase makes a cellular process visible.

The subject of data set [7] is A-375. Kind of data set: Antiproliferative activity against human A375 cells transfected with lentivrus-encoding shRNA against GLI1 assessed as reduction in cell viability incubated for 72 hrs by trypan blue or crystal violet staining based assay. The class given is functional. Summed up:
(§2)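 A375 melanoma cells transduced with control lentivirus (LV-c), LV-shGLI1 or LV-shGLI2, with knockdown checked by Western blot (HSP90 loading control). Cells treated with DMSO or compound at the indicated doses for 72 h, then viability read. Values are mean ± SD of at least three independent experiments.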

For data set [8], the system named is A-375. Kind of data set: Antiproliferative activity against human A375 cells assessed as reduction in cell viability incubated for 72 hrs by trypan blue or crystal violet staining based assay. The class given is functional. Conditions: Homo sapiens, A-375, 72 h; read-out: IC50.
For data set [9], the system named is A-375. Kind of data set: Antiproliferative activity against human A375 cells transfected with lentivrus-encoding shRNA against GLI2 assessed as reduction in cell viability incubated for 72 hrs by trypan blue or crystal violet staining based assay. The class given is functional. The method in brief: as §2
Data set [10] concerns the target T1, Zinc finger protein GLI1 (Homo sapiens). Nature of the data set: Inhibition of GLI1 transcriptional activity in human A375 cells assessed as downregulation of Cyclin D1 mRNA expression at 5 uM incubated for 48 hrs by qPCR analysis. As to conditions: A-375. The class given is cell-based. Summed up:
as §1

Structures are written as SMILES. pIC50: −log10 of the molar value. Activity calls are given as the source filed them. The calls are words filed in the database; no cut-off is given here.

`CCOC(=O)c1c(-c2ccccc2)csc1NC(NC(=O)CC)C(Cl)(Cl)Cl` (stereo not given): the pIC50 in the data set with Daoy was 5.22; in the data set with A-375 [8], 5.39. Further, the inhibition entry in data set [1], in [2], in [3], in [4], in data set [5] and in [10] was “Active” each time. In the data set with MCF-10A, the Activity result is “Non-Toxic”. For the same molecule, the inhibition in data set [6] amounted to 42%. The outcome in the data set on A-375 [7] and with A-375 [9] was inactive.

For `COc1cc(OC)c2c(=O)c(-c3ccc(OCC=C(C)C)c(OCC=C(C)C)c3)coc2c1`, the pIC50 in the data set with Daoy is 6.89; in the data set with A-375 [8], 6.40. Besides, the inhibition result in data set [1], in [2], in data set [3], in data set [4], in data set [5] and in data set [10] was “Active” each time. Besides, in data set [6], the inhibition was found to be 46%. In addition, the result in the data set on A-375 [7] and in the data set with A-375 [9] was inactive.

With `O=C(NC1CCCc2ccccc21)c1cnn2c(C(F)(F)F)cc(-c3cccs3)nc12` (stereo not given), the negative logarithm of the IC50 (pIC50) in the data set on Daoy was 5.36; in the data set with A-375 [8] it was 5.92. Further, the inhibition entry in data set [1], in data set [2], in data set [3], in [4], in [5] and in [10] was “Active” in each case. In the data set on MCF-10A, the Activity entry was “Non-Toxic”. Further, the inhibition in data set [6] is 49%. The result in the data set on A-375 [7] and in the data set on A-375 [9] was inactive.

The term pIC50 denotes the IC50 on a negative log10 scale, so that one unit is a factor of ten. A word on the inhibition: it is the change of the read-out against control, counted positive when it falls.
